What was measured:
[1] = Growth inhibition of pig L-MDR1 cells overexpressing human P-glycoprotein; type: functional; conditions: Sus scrofa
In short: (§1)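 Parental lines (MDCKII, LLC-PK1) and matched Pgp-overexpressing lines (MDCKII-MDR1, about 500-fold Pgp; L-MDR1, about 25000-fold Pgp) were tested with and without the Pgp inhibitor LY335979. Each experiment was run at least in triplicate, with 8 wells per concentration. GI50 came from a nonlinear four-parameter sigmoidal concentration-response fit.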

[2] = Upregulation of P-glycoprotein mRNA expression in dog MDCK2 cells; type: functional, cell-based; conditions: Canis lupus familiaris; MDCK-II
LLC-PK1 [3] = test: Ratio of GI50 for pig L-MDR1 cells overexpressing human P-glycoprotein to GI50 for pig LLC-PK1 cells; type: functional, Sus scrofa
In short: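 MDR ratio is the GI50 in L-MDR1 cells (Pgp-overexpressing) divided by the GI50 in parental LLC-PK1 cells. Each GI50 came from growth inhibition run at least in triplicate, with 8 wells per concentration, fitted by a four-parameter sigmoidal model.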

[4] = Growth inhibition of dog MDCK2 cells in presence of P-glycoprotein inhibitor LY335979; type: functional; conditions: Canis lupus familiaris, MDCK-II; in short: as §1
[5] = Growth inhibition of dog MDCK2-MDR1 cells overexpressing human P-glycoprotein in presence of P-glycoprotein inhibitor LY335979; type: functional; conditions: Canis lupus familiaris, MDCK-II; in short: as §1
[6] = Growth inhibition of dog MDCK2-MDR1 cells overexpressing human P-glycoprotein; type: functional; conditions: Canis lupus familiaris, MDCK-II; in short: as §1
MDCK-II = test: Ratio of GI50 for dog MDCK2-MDR1 cells overexpressing human P-glycoprotein to GI50 for dog MDCK2 cells; type: functional, Canis lupus familiaris
LLC-PK1 [7] = test: Growth inhibition of pig LLC-PK1 cells; type: functional; conditions: Sus scrofa; in short: as §1
LLC-PK1 [8] = test: Growth inhibition of pig LLC-PK1 cells in presence of P-glycoprotein inhibitor LY335979; type: functional; conditions: Sus scrofa; in short: as §1
[9] = target: T1, Kinesin-like protein KIF11 (Homo sapiens, UniProt P52732); test: Inhibition of untagged human Eg5 microtubule-stimulated ATPase activity
T1 sequence (P52732 whole entry): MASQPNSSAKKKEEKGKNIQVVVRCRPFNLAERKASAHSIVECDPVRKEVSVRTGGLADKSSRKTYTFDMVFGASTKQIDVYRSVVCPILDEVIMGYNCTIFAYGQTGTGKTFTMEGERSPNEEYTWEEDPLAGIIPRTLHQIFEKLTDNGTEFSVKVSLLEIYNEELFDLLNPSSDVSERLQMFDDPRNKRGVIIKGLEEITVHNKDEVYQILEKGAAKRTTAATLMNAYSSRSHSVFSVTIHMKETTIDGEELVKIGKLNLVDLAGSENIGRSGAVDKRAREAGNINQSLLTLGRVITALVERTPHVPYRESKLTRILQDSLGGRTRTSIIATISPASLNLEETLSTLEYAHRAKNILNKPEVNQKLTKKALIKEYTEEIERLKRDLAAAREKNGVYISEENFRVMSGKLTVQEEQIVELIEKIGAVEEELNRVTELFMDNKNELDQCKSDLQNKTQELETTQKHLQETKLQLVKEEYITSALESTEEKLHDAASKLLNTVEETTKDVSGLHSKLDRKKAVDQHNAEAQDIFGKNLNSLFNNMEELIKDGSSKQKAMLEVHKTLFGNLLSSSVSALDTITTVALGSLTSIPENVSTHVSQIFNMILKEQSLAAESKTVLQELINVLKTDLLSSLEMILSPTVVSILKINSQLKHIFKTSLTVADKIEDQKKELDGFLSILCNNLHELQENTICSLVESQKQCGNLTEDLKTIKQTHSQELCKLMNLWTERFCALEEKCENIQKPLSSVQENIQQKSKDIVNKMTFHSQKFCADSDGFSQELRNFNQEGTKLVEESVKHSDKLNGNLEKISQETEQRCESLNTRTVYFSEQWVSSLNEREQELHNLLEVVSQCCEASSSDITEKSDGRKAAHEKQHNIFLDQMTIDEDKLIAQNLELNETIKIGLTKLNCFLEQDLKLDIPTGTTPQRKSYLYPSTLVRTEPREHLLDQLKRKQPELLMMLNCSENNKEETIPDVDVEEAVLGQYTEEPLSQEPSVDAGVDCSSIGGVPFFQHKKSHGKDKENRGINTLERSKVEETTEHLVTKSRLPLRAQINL

[10] = Growth inhibition of pig L-MDR1 cells overexpressing human P-glycoprotein in presence of P-glycoprotein inhibitor LY335979; type: functional; conditions: Sus scrofa; in short: as §1
[11] = Growth inhibition of dog MDCK2 cells; type: functional; conditions: Canis lupus familiaris, MDCK-II; in short: as §1
LLC-PK1 [12] = test: Upregulation of P-glycoprotein mRNA expression in pig LLC-PK1 cells; type: functional, Sus scrofa
[13] = target: T1, Kinesin-like protein KIF11; test: Inhibition of untagged human Eg5 basal ATPase activity; conditions: read-out: Ki(app)
KB 3-1 = test: Ratio of inhibition of growth in P-glycoprotein overexpressing […] inhibition of growth in human KB-3-1 cells; type: functional
[14] = Ratio of inhibition of growth in P-glycoprotein overexpressing human A2780-AD10 cells to inhibition of growth in human A2780; type: functional, A2780 ADR
P388 [15] = test: Upregulation of P-glycoprotein mRNA expression in mouse P388 cells; type: functional
P388 [16] = test: Ratio of inhibition of growth in P-glycoprotein overexpressing mouse P388 cells to inhibition of growth in mouse P388; type: functional

## NCCSC(c1ccccc1)(c1ccccc1)c1ccccc1
[1]
  GI50: 4830 nM
[2]
  fold change (FC): 500
LLC-PK1 [3]
  RatioGI50: 1.5
[4]
  GI50: 850 nM
[5]
  GI50: 610 nM
[6]
  GI50: 570 nM
MDCK-II
  RatioGI50: 0.8
LLC-PK1 [7]
  GI50: 3290 nM
LLC-PK1 [8]
  GI50: 3880 nM
[9]
  IC50: 396 nM
[10]
  GI50: 4810 nM
[11]
  GI50: 740 nM
LLC-PK1 [12]
  fold change (FC): 25000
[13]
  Ki: 156 nM

## CN1CC[C@H](N(C)C(=O)N2CC(c3cc(F)ccc3F)=C[C@@]2(CO)c2ccccc2)[C@H](F)C1
KB 3-1
  Ratio: 4.5

## CCCCN1C(=O)[C@@H]2Cc3c([nH]c4ccccc34)[C@@H](c3cccc(O)c3)N2C1=O
[14]
  Ratio: 2.4

## CCOC(=O)C1=C(C)NC(=S)N[C@H]1c1cccc(O)c1 [S-MENASTROL]
LLC-PK1 [3]
  Ratio: 1
P388 [15]
  fold change (FC): 20000
LLC-PK1 [12]
  fold change (FC): 25000
P388 [16]
  Ratio: 1

Source: ChEMBL document CHEMBL1687930 (J Med Chem, 2011)
